As usually defined, the pIC50 is the negative decadic logarithm of the IC50, by convention in mol/L.

The target of assay [1] is T1, Prolyl endopeptidase (Homo sapiens) (UniProt P48147).
T1 sequence (whole entry): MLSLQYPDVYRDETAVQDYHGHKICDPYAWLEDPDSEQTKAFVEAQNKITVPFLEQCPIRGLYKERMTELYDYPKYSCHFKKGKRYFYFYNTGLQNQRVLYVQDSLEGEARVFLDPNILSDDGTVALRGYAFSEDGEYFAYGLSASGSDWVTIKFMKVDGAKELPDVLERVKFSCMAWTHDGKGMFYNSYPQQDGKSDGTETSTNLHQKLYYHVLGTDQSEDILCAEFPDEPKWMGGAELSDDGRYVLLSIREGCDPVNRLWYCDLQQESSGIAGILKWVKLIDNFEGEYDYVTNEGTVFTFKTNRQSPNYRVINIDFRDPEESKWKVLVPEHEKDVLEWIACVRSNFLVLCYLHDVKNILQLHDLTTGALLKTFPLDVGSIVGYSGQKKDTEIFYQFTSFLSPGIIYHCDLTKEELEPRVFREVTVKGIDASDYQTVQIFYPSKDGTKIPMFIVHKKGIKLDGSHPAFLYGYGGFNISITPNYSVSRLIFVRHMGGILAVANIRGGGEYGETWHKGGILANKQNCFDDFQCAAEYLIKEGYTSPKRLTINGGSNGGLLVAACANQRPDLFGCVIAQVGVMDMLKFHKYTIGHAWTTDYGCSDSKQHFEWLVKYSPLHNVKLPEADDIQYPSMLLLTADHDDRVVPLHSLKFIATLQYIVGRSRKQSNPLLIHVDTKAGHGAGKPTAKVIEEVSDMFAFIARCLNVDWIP
Nature of the assay: Inhibition of PREP in human SH-SY5Y cellular model of synucleinopathy over-expressing alpha-synuclein assessed as reduction in late apoptotic level 0.1 to 9 uM incubated for 3 days under oxidative stress condition by high content multiparametric method. In a few lines:
(§1)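 SH-SY5Y neuroblastoma cells overexpressing α-SYN were incubated with inhibitor for 3 days under oxidative stress from H₂O₂ plus FeCl₂. Aggregates were detected by thioflavin S staining. Late apoptosis was scored as nuclear condensation and fragmentation. Quantification used automated high-content imaging. Values are % of cells relative to the 1% DMSO control. Significance was tested by ANOVA with Dunnett's post-test (5% level).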

The target of assay [2] is T1, Prolyl endopeptidase (Homo sapiens). As to the kind of experiment: Inhibition of PREP in human SH-SY5Y cellular model of synucleinopathy over-expressing alpha-synuclein assessed as reduction in alpha-synuclein aggregation 0.1 to 9 uM incubated for 3 days under oxidative stress condition by high content multiparametric method. The essentials: as §1
Assay [3] is described as follows: Inhibition of bovine testes DPP9 assessed as pNA release from Ala-Pro- p-nitroanilide substrate pre-incubated with enzyme for 15 min prior to substrate addition by […]. More on the design: species or system Bos taurus.
The target of another assay is Dipeptidyl peptidase 2 (Homo sapiens, UniProt Q9UHL4). Nature of the assay: Inhibition of human seminal plasma DPP2 assessed as pNA release from Lys-Ala-p-nitroanilide substrate pre-incubated with enzyme for 15 min prior to substrate addition by […].
In a further assay the target is Dipeptidyl peptidase 4 (Homo sapiens, UniProt P27487). As to the kind of experiment: Inhibition of human seminal plasma DPP4 assessed as pNA release from Gly-Pro-p-nitroanilide substrate pre-incubated with enzyme for 15 min prior to substrate addition by […].
A further assay deals with T2, Prolyl endopeptidase FAP (Mus musculus, UniProt P97321).
T2 sequence (P97321 whole entry): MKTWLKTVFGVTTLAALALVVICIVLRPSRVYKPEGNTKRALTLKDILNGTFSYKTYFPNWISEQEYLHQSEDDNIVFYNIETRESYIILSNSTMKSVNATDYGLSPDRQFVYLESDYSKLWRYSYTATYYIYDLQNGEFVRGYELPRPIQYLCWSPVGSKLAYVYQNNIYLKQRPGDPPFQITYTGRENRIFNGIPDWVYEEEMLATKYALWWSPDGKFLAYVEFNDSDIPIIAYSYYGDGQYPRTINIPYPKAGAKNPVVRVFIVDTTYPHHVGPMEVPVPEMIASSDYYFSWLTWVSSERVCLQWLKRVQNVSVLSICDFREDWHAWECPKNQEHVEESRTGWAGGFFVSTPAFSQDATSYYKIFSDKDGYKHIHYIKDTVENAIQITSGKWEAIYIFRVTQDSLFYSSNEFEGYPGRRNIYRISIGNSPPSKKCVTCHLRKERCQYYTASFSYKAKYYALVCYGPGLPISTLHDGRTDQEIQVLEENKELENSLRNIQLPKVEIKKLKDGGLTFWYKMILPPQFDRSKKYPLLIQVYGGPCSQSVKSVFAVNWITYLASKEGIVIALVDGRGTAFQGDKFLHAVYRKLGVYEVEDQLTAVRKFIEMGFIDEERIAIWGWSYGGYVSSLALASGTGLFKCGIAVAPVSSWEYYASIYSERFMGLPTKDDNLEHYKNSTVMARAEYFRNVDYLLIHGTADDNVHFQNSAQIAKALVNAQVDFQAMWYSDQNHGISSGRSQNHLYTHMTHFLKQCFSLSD
As to the kind of experiment: Inhibition of mouse recombinant FAP expressed in HEK293 cells assessed as pNA release from Ala-Pro-p-nitroanilide pre-incubated with enzyme for 15 mins prior to substrate addition by […]. The class given is cell-based.

A further assay deals with Prolyl endopeptidase (Sus scrofa, UniProt P23687). Nature of the assay: Inhibition of pig PREP expressed in Escherichia coli using Z-Gly-Pro-p-nitroanilide substrate.

pIC50: −log10 of the molar value. The source made the active and inactive calls. No cut-off for these calls is given here.

Chain of Prolyl endopeptidase (P23687 whole entry): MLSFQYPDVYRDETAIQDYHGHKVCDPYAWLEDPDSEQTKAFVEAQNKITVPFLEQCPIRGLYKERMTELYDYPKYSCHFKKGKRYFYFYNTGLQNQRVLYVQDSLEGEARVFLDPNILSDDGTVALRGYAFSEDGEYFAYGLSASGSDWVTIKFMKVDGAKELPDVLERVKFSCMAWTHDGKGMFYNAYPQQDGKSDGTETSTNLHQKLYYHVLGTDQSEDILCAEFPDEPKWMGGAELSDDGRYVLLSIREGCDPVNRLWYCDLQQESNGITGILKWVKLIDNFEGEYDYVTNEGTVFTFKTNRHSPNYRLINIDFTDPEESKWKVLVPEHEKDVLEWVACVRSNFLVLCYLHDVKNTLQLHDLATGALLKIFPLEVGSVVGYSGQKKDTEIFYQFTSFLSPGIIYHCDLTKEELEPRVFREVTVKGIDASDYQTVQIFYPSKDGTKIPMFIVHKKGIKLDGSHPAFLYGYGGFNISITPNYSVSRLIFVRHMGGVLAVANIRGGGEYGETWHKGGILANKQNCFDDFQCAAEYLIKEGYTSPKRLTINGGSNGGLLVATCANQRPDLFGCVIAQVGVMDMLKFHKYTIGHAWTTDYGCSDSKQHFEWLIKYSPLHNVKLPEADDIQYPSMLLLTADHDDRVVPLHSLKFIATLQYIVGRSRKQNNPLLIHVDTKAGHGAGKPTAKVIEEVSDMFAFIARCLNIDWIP
Chain of Dipeptidyl peptidase 4 (P27487 whole entry): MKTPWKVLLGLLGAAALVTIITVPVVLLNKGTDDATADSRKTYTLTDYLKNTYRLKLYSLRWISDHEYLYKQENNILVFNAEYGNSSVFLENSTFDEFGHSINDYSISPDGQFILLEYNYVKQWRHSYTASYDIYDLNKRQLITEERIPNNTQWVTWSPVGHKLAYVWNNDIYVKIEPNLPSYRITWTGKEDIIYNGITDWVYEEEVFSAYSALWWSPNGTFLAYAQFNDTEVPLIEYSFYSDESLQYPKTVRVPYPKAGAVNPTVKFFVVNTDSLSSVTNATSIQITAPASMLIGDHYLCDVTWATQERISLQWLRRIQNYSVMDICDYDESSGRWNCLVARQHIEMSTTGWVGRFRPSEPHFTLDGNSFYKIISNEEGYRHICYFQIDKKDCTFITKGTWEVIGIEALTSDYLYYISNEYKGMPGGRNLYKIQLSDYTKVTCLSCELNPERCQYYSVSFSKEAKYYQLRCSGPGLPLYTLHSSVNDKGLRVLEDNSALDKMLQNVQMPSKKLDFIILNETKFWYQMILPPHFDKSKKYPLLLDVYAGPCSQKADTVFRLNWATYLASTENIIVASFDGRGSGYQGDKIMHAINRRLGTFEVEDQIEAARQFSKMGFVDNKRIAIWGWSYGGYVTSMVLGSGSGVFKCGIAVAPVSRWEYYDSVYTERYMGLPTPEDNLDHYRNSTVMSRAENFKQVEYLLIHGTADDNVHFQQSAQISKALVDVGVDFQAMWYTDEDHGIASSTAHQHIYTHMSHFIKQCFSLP

As for `CC(C)(C)OC(=O)NCc1cn([C@H]2C[C@@H](C(=O)N3CCC[C@H]3C#N)N(C(=O)CCCc3ccccc3)C2)nn1`, the inhibition result in assay [1] and in assay [2] was “Active” each time. For the same molecule, the pIC50 in assay [3] is less than 4.00; at Dipeptidyl peptidase 2, less than 4.00; on Dipeptidyl peptidase 4, less than 4.00; at Prolyl endopeptidase FAP it was less than 4.00; against Prolyl endopeptidase, 8.05.
Take `N#C[C@@H]1CCCN1C(=O)[C@@H]1C[C@H](N=[N+]=[N-])CN1C(=O)CCCc1ccccc1`: the inhibition entry in assay [1] and in assay [2] was “Active” each time. Moreover, the pIC50 in assay [3] is less than 4.00; on Dipeptidyl peptidase 2 it was less than 4.00; on Dipeptidyl peptidase 4, less than 4.00; at Prolyl endopeptidase FAP, less than 4.00; against Prolyl endopeptidase it was 8.52.

The record behind these values is ChEMBL document CHEMBL2176903, “P2-substituted N-acylprolylpyrrolidine inhibitors of prolyl oligopeptidase: biochemical evaluation, binding mode determination, and assessment in a cellular model of synucleinopathy” (J Med Chem, 2012).
